The test system of test [1] is Hepatocyte. Briefly: Hepatoprotective activity in ddY mouse hepatocytes assessed as inhibition of D-galactosamine-induced cytotoxicity at 3 uM after 44 hrs by MTT assay relative to control. Format: functional. An outline of the steps: (§1)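 Cells then exposed to D-GalN (2 mM) plus test sample for 44 h. MTT was added for 4 h. Formazan was dissolved in acidic 2-propanol and read at 562 nm (reference 660 nm). Inhibition (%) = (sample − control)/(normal − control) × 100. Values are means ± SEM.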

The subject of test [2] is Hepatocyte. Briefly: Hepatoprotective activity in ddY mouse hepatocytes assessed as inhibition of D-galactosamine-induced cytotoxicity at 10 uM after 44 hrs by MTT assay relative to control. Format: functional. An outline of the steps: as §1
Test [3] deals with Hepatocyte. Kind of test: Hepatoprotective activity in ddY mouse hepatocytes assessed as inhibition of D-galactosamine-induced cytotoxicity at 30 uM after 44 hrs by MTT assay relative to control. It is filed as functional. An outline of the steps: as §1
Test [4] concerns Hepatocyte. Kind of test: Hepatoprotective activity in ddY mouse hepatocytes assessed as inhibition of D-galactosamine-induced cytotoxicity at 100 uM after 44 hrs by MTT assay relative to control. It is filed as functional. An outline of the steps: as §1
For test [5], the system named is Hepatocyte. Kind of test: Hepatoprotective activity in ddY mouse hepatocytes assessed as inhibition of D-galactosamine-induced cytotoxicity after 44 hrs by MTT assay relative to control. Format: functional, cell-based. An outline of the steps: as §1

Take `C/C1=C\CC(C)(C)[C@@H](O)[C@H]2C[C@@]2(C)[C@@H](O)CC1`: the inhibition at 3 µM in the test with Hepatocyte [1] is 5.9%. In addition, the inhibition at 10 µM in the test with Hepatocyte [2] turned out to be 16.6%. Moreover, in the test with Hepatocyte [3], the inhibition at 30 µM worked out at 37.3%. Moreover, in the test on Hepatocyte [4], the inhibition at 100 µM was found to be 54.8%. Besides, the IC50 in the test with Hepatocyte [5] stood at 70 µM.
Taken in the same sequence, the figures for `CC1(C)C[C@@H]2O[C@@]2(C)CC[C@H]2O[C@]2(C)C[C@@H]2O[C@H]21` were 6.9%, 9.7%, 25.7%, 51.1% and 95 µM.
For `CC1(C)CC2[C@H]1CC[C@@]1(C)O[C@]2(CO)CC[C@H]1O` (stereo partly specified), the inhibition at 3 µM in the test on Hepatocyte [1] stood at 5.7%. In the test on Hepatocyte [2], the inhibition at 10 µM was found to be 10.4%. The inhibition at 30 µM in the test on Hepatocyte [3] was found to be 19.9%. In the test on Hepatocyte [4], the inhibition at 100 µM came out at 45.9%.
For the molecule `CC1(C)C[C@@H]2[C@@H]1CC[C@@]1(C)C[C@]2(O)CC[C@@H]1O`, in the test with Hepatocyte [1], the inhibition at 3 µM was 6.3%. Besides, in the test with Hepatocyte [2], the inhibition at 10 µM was found to be 16.8%. In addition, the inhibition at 30 µM in the test with Hepatocyte [3] stood at 26.7%. For the same molecule, the inhibition at 100 µM in the test on Hepatocyte [4] was 51.7%. Moreover, the IC50 with Hepatocyte [5] is 100 µM.
With `CC1=CCC(C(C)(C)O)CC1O` (stereo unspecified) [SOBREROL], the inhibition at 3 µM in the test with Hepatocyte [1] is 5.5%. The inhibition at 10 µM in the test on Hepatocyte [2] was determined as 8.9%. For the same molecule, the inhibition at 30 µM with Hepatocyte [3] is 15.9%. Further, the inhibition at 100 µM with Hepatocyte [4] was found to be 23.7%.
Regarding `CC1(C)C[C@H](O)[C@]23CC[C@@H](O)[C@@](C)(CC[C@@H]12)C3` [CLOVANEDIOL], the inhibition at 3 µM in the test on Hepatocyte [1] was 3.6%. Also, the inhibition at 10 µM with Hepatocyte [2] came to 13.6%. For the same molecule, the inhibition at 30 µM in the test with Hepatocyte [3] turned out to be 32.3%. Further, the inhibition at 100 µM in the test on Hepatocyte [4] amounted to 40.2%.
Taken in the same sequence, the figures for `C=C(C)[C@@H]1CC[C@]2(C)C(=C(C)C(=O)C[C@H]2O)C1` [LIGUCYPERONOL] were 5.5%, 13.9%, 12.6% and 46.7%.
The matching figures for `C=C(C)[C@@H]1CC[C@](C)(O)C2=C(C1)[C@](C)(O)CC2=O` [CYPERUSOL A1]: 2.2%, 5.6%, 9.5% and 16.5%.
With `C=C1C/C=C/C(C)(C)C[C@@H](O)/C(C)=C\C[C@@H]1O`, in the test on Hepatocyte [1], the inhibition at 3 µM came out at 11.6%. Besides, the inhibition at 10 µM in the test with Hepatocyte [2] was 25.6%. Further, the inhibition at 30 µM with Hepatocyte [3] amounted to 47.5%. The inhibition at 100 µM in the test on Hepatocyte [4] is 80.8%. The half-inhibitory concentration (IC50) with Hepatocyte [5] turned out to be 27 µM.
The matching figures for `COc1cc(C2Oc3cc([C@H]4Oc5cc(O)cc(O)c5C(=O)[C@@H]4O)ccc3OC2CO)ccc1O` (stereo partly specified) [SILIBININ]: 4.8%, 7.7%, 45.2%, 77% and 41 µM.
Regarding `C=C(C)[C@@H]1CC[C@](C)(O)[C@H]2CC[C@](C)(O)[C@H]2C1` [GUAIDIOL], the inhibition at 3 µM in the test with Hepatocyte [1] came to 2.6%. For the same molecule, the inhibition at 10 µM in the test on Hepatocyte [2] turned out to be 10.4%. Besides, the inhibition at 30 µM with Hepatocyte [3] came out at 20.3%. The inhibition at 100 µM with Hepatocyte [4] came out at 35.4%.
Taken in the same sequence, the figures for `CC1=C[C@H]2[C@H](C(C)C)CC[C@](C)(O)[C@H]2C[C@H]1O` were -2.3%, 3.7%, 9.3% and 15.2%.
With `C=C(C)C(CC[C@@H](C)O)CC1=C(C)CCC1=O` (stereo partly specified) [CYPERUSOL B2], the inhibition at 3 µM in the test on Hepatocyte [1] was found to be 4.4%. Moreover, in the test with Hepatocyte [2], the inhibition at 10 µM came to 6.5%. Further, the inhibition at 30 µM with Hepatocyte [3] is -1.4%. The inhibition at 100 µM with Hepatocyte [4] was determined as 19.9%.
The matching figures for `C=C(C)[C@@H]1CC[C@@]2(C)[C@H](O)CC[C@@](C)(O)[C@@H]2C1` [CYPERUSOL C]: 6.3%, 8.1%, 28.4% and 29.9%.
Taken in the same sequence, the figures for `CC1(C)C[C@H]2[C@H]1[C@H]1C[C@@]1(C)[C@H](O)CC[C@]2(C)O` [TRICYCLOHUMULADIOL] were 10.9%, 16.1%, 22.1% and 37.7%.
Take `C=C(C)[C@@H]1CC[C@@H](C)[C@@]2(O)CC(=O)C(C)=C2C1`: the inhibition at 3 µM in the test on Hepatocyte [1] is -4.5%. Further, the inhibition at 10 µM in the test on Hepatocyte [2] is -1.1%. Besides, the inhibition at 30 µM in the test on Hepatocyte [3] was found to be 13.5%. The inhibition at 100 µM in the test with Hepatocyte [4] was 58%. For the same molecule, the IC50 with Hepatocyte [5] turned out to be 83 µM.
In the case of `CC(C)(O)[C@@H]1CC=C(CO)CC1`, the inhibition at 3 µM in the test on Hepatocyte [1] is -1.5%. Besides, the inhibition at 10 µM with Hepatocyte [2] turned out to be 1.7%. Also, the inhibition at 30 µM in the test with Hepatocyte [3] came to 16.7%. In the test with Hepatocyte [4], the inhibition at 100 µM worked out at 53.3%. Moreover, the concentration for half-maximal inhibition (IC50) in the test with Hepatocyte [5] worked out at 90 µM.
As to `C=C(C)[C@@H]1CC[C@@H](C)[C@]2(O)CC[C@](C)(O)C(=O)[C@@H]12` [CYPERUSOL D], the inhibition at 3 µM in the test with Hepatocyte [1] is -3.6%. For the same molecule, the inhibition at 10 µM in the test with Hepatocyte [2] was 2.6%. In addition, the inhibition at 30 µM in the test on Hepatocyte [3] is 31.9%. The inhibition at 100 µM with Hepatocyte [4] was 46.1%.
Taken in the same sequence, the figures for `C=C(C)C(CCC(C)=O)CC1=C(C)CCC1=O` (stereo unspecified) [MANDASSIDIONE] were -0.1%, 7.7%, 14.7% and 21.6%.
The matching figures for `C=C(C)C(CC[C@H](C)O)CC1=C(C)CCC1=O` (stereo partly specified) [CYPERUSOL B1]: 3%, 20.4%, 22.7% and 34.7%.
Taken in the same sequence, the figures for `CC1(C)CC2[C@H]1CC[C@@]1(C)OC[C@]2(O)CC[C@@H]1O` (stereo partly specified) were 12.5%, 14.3%, 24.8% and 36.4%.

For the origin of these results see ChEMBL document CHEMBL1151166, “Structures of new sesquiterpenes and hepatoprotective constituents from the Egyptian herbal medicine Cyperus longus” (J Nat Prod, 2004).
